Values without a mark were called inactive. Results filed as inconclusive are left out. Active and inactive are the calls of the source.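 Rule for the calls, unless noted: active = cell viability at or below a set limit in both duplicate runs, the limit being the all-compound median minus 4 SD (cut at about 23% in these data, passing the limit was not always enough); inconclusive = no clear call, values can overlap the other calls; inactive = the rest.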
Assays:
[1] = OD615 S. cerevisiae growth inhibition, permissive medium, pilot counter-assay, permissive growth control for S. cerevisiae lifespan shortening project (AID 705;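 active = growth inhibition above 25% in both replicates, a cutoff set 3 SD above the mean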); conditions: OD615, 24 h, at 10 µM, hits give high values
Outline: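 System: S. cerevisiae with engineered DeaD lifespan system. Medium: SC raffinose/galactose permissive medium. Doses: single compound dose of 10 µM, 0.25% DMSO final. Schedule: 24 h exposure, 30 °C. Measured by: OD615 turbidity read. Read-out: growth inhibition.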

[2] = Restrictive medium S. cerevisiae growth inhibition, OD615, pilot screen of yeast lifespan reduction project, restrictive growth control (AID 706;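 active = growth inhibition above a set limit, 3 SD over mean compound inhibition, in both replicates, cut at about 43% in these data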;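 note: modified DeaD lifespan yeast strain shifted to restrictive glucose medium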); conditions: OD615, 48 h, at 10 µM, hits give high values
Outline: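 Assay system – genetically modified Saccharomyces cerevisiae, DeaD replicative lifespan assay strain · Medium – CSMM-D glucose medium · Doses – 10 µM compound, 0.25% DMSO · Times – 4 h pre-incubation, 48 h exposure at 30 °C · Signal – optical density at 615 nm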

[3] = viability gain of MRP-1-high H69AR cells under doxorubicin, pilot screen, MRP-1 activator project, CellTiter-Glo, duplicate (AID 807;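 active = viability increase at or above a cutoff of the median across tested compounds plus 3 SD, cut at about 8.5% in these data, passing the limit was not always enough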;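 note: compound pretreatment 18-22 h then 72 h combined with doxorubicin; 0% = doxorubicin alone and 100% = vehicle without doxorubicin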); conditions: H69AR viability with doxorubicin, CellTiter-Glo luminescence; at 10 µM; hits give high values
[4] = growth suppression of beta-catenin knockout HCT116, pilot screen, human colon tumor cells (AID 823); conditions: CellTiter-Glo, 60 h, at 10 µM, hits give low values;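 note: 0% = wells killed by 20 µM Hyamine and 100% = untreated DMSO cell wells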
[5] = growth suppression of PTEN-deleted HCT116, pilot screen, cell-based, HCT116 clonal line, CellTiter-Glo (AID 824;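 active = viability at or below 27.92% in each of two runs, the all-compound median minus 4 SD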;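 note: 0% = 20 µM Hyamine control and 100% = vehicle cell control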); conditions: 60 h, at 10 µM, hits give low values
[6] = inhibitors of the yeast RAM network, pilot screen, dse1pr::URA3 reporter, 5-FOA selection (AID 869;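 active = inhibition over a set limit, the all-compound mean plus 3 SD, in both replicate runs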;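 note: 0% = DMSO wells with no growth and 100% = 10 µM 1-NA-PP1 with full growth; RAM network block rescues cells from 5-FOA so hits raise OD615 growth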); conditions: S. cerevisiae dse1pr::URA3 5-FOA growth, OD615, 2 d; at 10 µM; hits give high values; strain carries analog-sensitive mutant Cbk1 kinase
[7] = RAM signaling pathway blockade in yeast – S. cerevisiae, Pdr1DBD-CYC8 efflux-inhibited sensitized strain, primary screen (AID 1298;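 active = RAM network inhibition above 8.4% in each of two replicates, 3 SD over the compound average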;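 note: 0% = DMSO untreated cells without growth and 100% = 10 µM 1-NA-PP1 full growth; higher means more yeast growth rescued from 5-FOA killing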); conditions: S. cerevisiae cbk1-as DSE1-URA3 strain, 5-FOA growth OD615, 2 d; at 50 µM; hits give high values

Row | SMILES | growth inhibition [1] [%] | growth inhibition [2] [%] | viability increase [3] [%] | viability [4] | viability [5] | inhibition [6] [%] | RAM network inhibition [7] [%]
1 | O=C(O)C1CCC(=O)N1C1c2ccccc2Oc2ccccc21 (configuration not stated) | 4.23 | 4.63 | 0.41 | 96% | 98.9% | 0.57 | 5.25
2 | COc1ccccc1CNC(=O)COC(=O)c1ccc(NC(N)=O)cc1 | -12.7 | -13.7 | -0.98 | 96.5% | 97.9% | 0.56 | 5.2
3 | COCCCNC(=O)c1oc2ccc(S(=O)(=O)N(C)C3CCCCC3)cc2c1C | 1.36 | 5.4 | 0.15 | 90.1% | 94.2% | -0.46 | 1.23
4 | CCCCC(=O)Nc1ccc(Br)cc1C(=O)O | 5.08 | -10.9 | 0.11 | 89.9% | 97.8% | 1.95 | -1.59
5 | Cc1ccc2oc(=O)c3cnn(CC(=O)NCCN4CCOCC4)c3c2c1 | -5.79 | -12 | -0.17 | 103% | 97.7% | 1.15 | 5.06
6 | COc1ccc(CNC(=O)c2ccc3c(c2)N(C)C(=O)CS3=O)cc1 (configuration not stated) | -1 | 7.29 | 1.48 | 103% | 97.3% | 1.41 | 2.04
7 | O=C(Nc1nccs1)c1cc(S(=O)(=O)N2CCCCC2)ccc1Cl | -6.76 | -16.1 | 0.46 | 99.7% | 88.6% | 1.89 | 4.88
8 | COc1cc(-c2nnc(COc3ccc4cc(Br)ccc4c3)o2)cc(OC)c1OC | -10.6 | -8.51 | 0.27 | 62.9% | 46.7% | 0.505 | 3.67
9 | CCn1c(=O)c2cc(C(=O)NCCN3CCOCC3)sc2c2ccccc21 | -7.14 | -3.89 | -4.73 | 92.2% | 76.1% | 2.47 | 1.02
10 | COc1ccc(S(=O)(=O)N2CCN(C)CC2)c2ccccc12 | -8.04 | -2.78 | -3.62 | 102% | 91.3% | 1.06 | 2.19
11 | CCCCNC(=O)c1cc2c(=O)n3cccc(C)c3nc2n1C | -8.58 | -6.39 | -4.36 | 89.4% | 87.5% | 0.93 | 2.87
12 | O=C1CC(Nc2ccc(N3CCOCC3)cc2)C(=O)N1c1cccc(C(F)(F)F)c1 (configuration not stated) | 4.95 | -14.4 | -2.76 | 110% | 98.2% | 0.74 | 5.28
13 | CC1CC(C)CN(CCCNC(=O)Cc2c(C(=O)O)[nH]c3ccccc23)C1 (configuration not stated) | -11.5 | -13.5 | -0.1 | 103% | 99.6% | 0.68 | 1.78
14 | Cc1nc2ccccc2c2oc(C(=O)N3CCc4ccccc4C3)cc12 | -17.8 | -23.5 | -3.07 | 73.1% | 72.5% | 1.98 | 3.91
15 | CCN(CCC(=O)Nc1cc(OC)cc(OC)c1)Cc1ccccc1 | 1.21 | -14.7 | -2.96 | 84.4% | 85.8% | 2.68 | 3.12
16 | COc1cccc(NC(=O)Cn2cc3c(n2)CCCCC3)c1 | -10 | -7.44 | 0.07 | 98.2% | 92% | 1.66 | 6.31
17 | O=C(O)c1cnn2c1NC(c1cccs1)CC2C(F)(F)F (configuration not stated) | -22.6 | -21.6 | 0.98 | 96.8% | 104% | 1.5 | 4.4
18 | O=C(Cc1cc(=O)[nH]c(=O)[nH]1)NCC1CCCO1 (configuration not stated) | 7.33 | -1.15 | 0.94 | 106% | 104% | 0.945 | 2.29

Row | SMILES | growth inhibition [1] [%] | growth inhibition [2] [%] | viability increase [3] [%] | viability [4] | viability [5] | inhibition [6] [%] | RAM network inhibition [7] [%]
19 | CCNc1ccc(C(=O)OCC)cc1NC(=O)c1cccc(N(C)C)c1 | -8.58 | 2.37 | -5.51 | 18.4% (active) | 19.1% (active) | 0.385 | 2.72
20 | C=CCOC(=O)C1=C(C)N(C)C(=O)NC1c1cc2c(cc1Br)OCO2 (configuration not stated) | 0.155 | -0.035 | -1.27 | 88.1% | 91.8% | 1.38 | 5.32
21 | CCCCN(C)CCNC(=O)Cn1ncc2c(=O)oc3ccc(C)cc3c21 | -3.19 | 0.355 | -2.9 | 95.1% | 94.2% | 0.93 | 3.72
22 | NC(=O)C1(N2CCCCC2)CCN(C(=O)c2ccccc2)CC1 | -4.24 | -19.4 | -1.09 | 103% | 90.4% | 0.21 | 5.36
23 | CN1CCN(C(=O)c2ccccc2NC(=O)c2cccs2)CC1 | -11 | -8.35 | -2.33 | 98.5% | 91.7% | 0.45 | 2.03
24 | O=C(NCCc1csc(-c2ccccc2)n1)c1cccs1 | -8.41 | 2.89 | 2.21 | 93.7% | 94.5% | 0.41 | 3.89
25 | CCCC(=O)c1cc(F)c(N2CCN(S(=O)(=O)c3ccccc3)CC2)cc1C | -7.04 | -27.6 | 1.53 | 90.3% | 88.5% | 3.01 | 3.18
26 | Nc1cc(N)nc(SCCOc2ccccc2)n1 | -4.79 | -0.825 | 0.93 | 106% | 106% | 2.26 | 2.17
27 | COc1ccccc1NC(=O)N1CCN(c2ccc3nncn3n2)CC1 | -3.47 | 0.79 | 0.48 | 106% | 103% | -0.315 | 0.69
28 | Cc1cccc(NC(=O)c2ccc(S(=O)(=O)N(C)C)cc2)c1 | -8.26 | -8.44 | -3.61 | 106% | 100% | 2.24 | 1.69
29 | Cn1c(=O)c2cc(S(=O)(=O)NC(Cc3ccccc3)C(=O)NCc3ccco3)ccc2n(C)c1=O (configuration not stated) | -16.4 | -11.4 | -4.79 | 101% | 92% | 2.81 | 4.39
30 | CCc1ccccc1S(=O)(=O)Cc1ccc(C(=O)N2CCN(c3ccccn3)CC2)o1 | -8.76 | -27 | -3.28 | 84.1% | 78% | 1.54 | 2.4
31 | COc1ccc(C2(C(=O)NCCCN(C)C)CCOCC2)cc1 | -19.3 | -23.9 | -0.22 | 98.3% | 100% | 1.26 | 1.69
32 | CN(C)S(=O)(=O)c1ccc(C(=O)OCCCN=C2NS(=O)(=O)c3ccccc32)cc1 | -13 | -15.2 | 0.05 | 109% | 102% | 0.955 | 2.94
33 | CCCNS(=O)(=O)c1cccc2cccnc12 | -6.87 | 6.17 | -1.58 | 101% | 96.5% | 1.89 | 0.72
34 | COCc1cc(C)nc(N2CCOCC2)c1C#N | -14.3 | 3.52 | -0.86 | 103% | 101% | 1.35 | 5.54
35 | COC(=O)c1ccc(OCC(O)CN2CCC(C)CC2)cc1 (configuration not stated) | -2.79 | -3.85 | -2.26 | 92.3% | 94.1% | 0.835 | 4.68
36 | O=C(NCC1COc2ccccc2O1)C1C2C=CC3(CN(Cc4ccccc4Cl)C(=O)C13)O2 (configuration not stated) | -6.06 | -7.88 | -1 | 84.2% | 84% | 1.02 | 0

— PubChem BioAssay
